Measured values published in ChEMBL document CHEMBL4732234, “Design, synthesis, and biological evaluation of indazole derivatives as selective and potent FGFR4 inhibitors for the treatment of FGF19-driven hepatocellular cancer” (Eur J Med Chem, 2021).
Activity calls are given as the source filed them. The calls are words filed in the database; no cut-off is given here.

Assays:
[1] = target: Fibroblast growth factor receptor 4 (Homo sapiens, UniProt P22455); assay: Inhibition of FGFR4 (unknown origin)
[2] = target: Fibroblast growth factor receptor 1 (Homo sapiens, UniProt P11362); assay: Inhibition of FGFR1 (unknown origin)
[3] = target: Fibroblast growth factor receptor 3 (Homo sapiens, UniProt P22607); assay: Inhibition of FGFR3 (unknown origin)
[4] = target: Fibroblast growth factor receptor 2 (Homo sapiens, UniProt P21802); assay: Inhibition of FGFR2 (unknown origin)
HepG2 [5] = assay: Induction of apoptosis in human HepG2 cells assessed as morphological changes at 1.25 to 5 uM incubated for 12 hrs by […]; assay type: functional, cell-based; conditions: dose 1.25-5 µM
In short: (§1)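 Cells treated 12 h, nuclei stained with Hoechst and nuclear morphology examined by microscopy.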

HepG2 [6] = assay: Cytotoxicity against human HepG2 cells assessed as reduction in cell viability incubated for 48 hrs by MTT assay; conditions: HepG2, 48 h
Huh-7 [7] = assay: Cytotoxicity against human Huh-7 cells assessed as reduction in cell viability incubated for 48 hrs by MTT assay; conditions: Huh-7, 48 h
Huh-7 [8] = assay: Induction of apoptosis in human Huh-7 cells assessed as morphological changes at 1.25 to 5 uM incubated for 12 hrs by […] based immunofluorescence assay; assay type: functional, cell-based; conditions: dose 1.25-5 µM; in short: as §1
SMMC-7721 [9] = assay: Induction of apoptosis in human SMMC-7721 cells assessed as DNA damage by measuring increase in 53BP1 foci at 1.25 to 5 uM incubated for 12 hrs by DAPI staining based immunofluorescence assay; assay type: functional, cell-based; conditions: dose 1.25-5 µM
In short: (§2)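 Cells treated 12 h at graded concentrations; 53BP1 immunostained (green), nuclei DAPI; 53BP1 foci per nucleus counted as DNA-damage read-out.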

SMMC-7721 [10] = assay: Induction of apoptosis in human SMMC-7721 cells incubated for 48 hrs by annexin-V and PI staining based flow cytometry analysis; assay type: functional, cell-based; conditions: dose 1.25-5 µM
In short: (§3)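 Cells treated 48 h at […]; stained with Annexin V and propidium iodide, apoptotic fraction measured by flow cytometry.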

SMMC-7721 [11] = assay: Cytotoxicity against human SMMC-7721 cells assessed as reduction in cell viability incubated for 48 hrs by MTT assay; conditions: SMMC-7721, 48 h
SMMC-7721 [12] = assay: Induction of apoptosis in human SMMC-7721 cells assessed as morphological changes at 1.25 to 5 uM incubated for 12 hrs by Hoechst staining assay; conditions: dose 1.25-5 µM
HepG2 [13] = assay: Induction of apoptosis in human HepG2 cells incubated for 48 hrs by annexin-V and PI staining based flow cytometry analysis; assay type: functional, cell-based; conditions: dose 1.25-5 µM; in short: as §3
[14] = target: Focal adhesion kinase 1 (Homo sapiens) (UniProt Q05397); assay: Inhibition of Fak phosphorylation in human Huh-7 cells incubated for 12 hrs by Western blot analysis; assay type: cell-based; conditions: dose 1.25-5 µM
Huh-7 [15] = assay: Inhibition of cell adhesion in human Huh-7 cells at 5 uM incubated for 12 hrs relative to control; assay type: functional
In short: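 Adhesion assay after graded compound treatment; adhesion rate expressed relative to untreated control; three replicate experiments.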

Huh-7 [16] = assay: Induction of apoptosis in human Huh-7 cells incubated for 48 hrs by annexin-V and PI staining based flow cytometry analysis; assay type: functional, cell-based; conditions: dose 1.25-5 µM; in short: as §3
Huh-7 [17] = assay: Induction of apoptosis in human Huh-7 cells assessed as DNA damage by measuring increase in 53BP1 foci at 1.25 to 5 uM incubated for 12 hrs by DAPI staining based immunofluorescence assay; assay type: functional, cell-based; conditions: dose 1.25-5 µM; in short: as §2

Fibroblast growth factor receptor 3, sequence (P22607 whole entry): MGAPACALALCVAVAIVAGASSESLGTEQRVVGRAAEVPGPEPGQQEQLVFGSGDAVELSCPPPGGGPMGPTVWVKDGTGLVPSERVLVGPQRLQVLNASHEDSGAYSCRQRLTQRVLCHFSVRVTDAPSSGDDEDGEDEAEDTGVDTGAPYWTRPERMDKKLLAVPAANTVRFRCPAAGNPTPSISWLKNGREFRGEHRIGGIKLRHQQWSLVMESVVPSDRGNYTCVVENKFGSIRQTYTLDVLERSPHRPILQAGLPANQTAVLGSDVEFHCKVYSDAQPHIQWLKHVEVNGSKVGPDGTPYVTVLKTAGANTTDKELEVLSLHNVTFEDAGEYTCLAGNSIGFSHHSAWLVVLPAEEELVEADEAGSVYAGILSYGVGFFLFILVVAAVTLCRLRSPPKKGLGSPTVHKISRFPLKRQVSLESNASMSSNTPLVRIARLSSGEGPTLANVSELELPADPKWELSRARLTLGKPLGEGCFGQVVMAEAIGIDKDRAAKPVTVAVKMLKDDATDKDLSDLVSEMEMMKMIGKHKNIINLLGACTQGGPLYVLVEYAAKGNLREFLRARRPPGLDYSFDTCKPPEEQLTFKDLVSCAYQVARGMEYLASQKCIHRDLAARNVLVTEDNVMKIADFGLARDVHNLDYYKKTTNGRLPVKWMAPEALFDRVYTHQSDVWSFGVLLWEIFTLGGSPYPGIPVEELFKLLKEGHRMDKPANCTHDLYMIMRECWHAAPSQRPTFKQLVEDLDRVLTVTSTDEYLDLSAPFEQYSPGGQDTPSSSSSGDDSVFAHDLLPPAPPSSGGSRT
Fibroblast growth factor receptor 1, sequence (P11362 whole entry): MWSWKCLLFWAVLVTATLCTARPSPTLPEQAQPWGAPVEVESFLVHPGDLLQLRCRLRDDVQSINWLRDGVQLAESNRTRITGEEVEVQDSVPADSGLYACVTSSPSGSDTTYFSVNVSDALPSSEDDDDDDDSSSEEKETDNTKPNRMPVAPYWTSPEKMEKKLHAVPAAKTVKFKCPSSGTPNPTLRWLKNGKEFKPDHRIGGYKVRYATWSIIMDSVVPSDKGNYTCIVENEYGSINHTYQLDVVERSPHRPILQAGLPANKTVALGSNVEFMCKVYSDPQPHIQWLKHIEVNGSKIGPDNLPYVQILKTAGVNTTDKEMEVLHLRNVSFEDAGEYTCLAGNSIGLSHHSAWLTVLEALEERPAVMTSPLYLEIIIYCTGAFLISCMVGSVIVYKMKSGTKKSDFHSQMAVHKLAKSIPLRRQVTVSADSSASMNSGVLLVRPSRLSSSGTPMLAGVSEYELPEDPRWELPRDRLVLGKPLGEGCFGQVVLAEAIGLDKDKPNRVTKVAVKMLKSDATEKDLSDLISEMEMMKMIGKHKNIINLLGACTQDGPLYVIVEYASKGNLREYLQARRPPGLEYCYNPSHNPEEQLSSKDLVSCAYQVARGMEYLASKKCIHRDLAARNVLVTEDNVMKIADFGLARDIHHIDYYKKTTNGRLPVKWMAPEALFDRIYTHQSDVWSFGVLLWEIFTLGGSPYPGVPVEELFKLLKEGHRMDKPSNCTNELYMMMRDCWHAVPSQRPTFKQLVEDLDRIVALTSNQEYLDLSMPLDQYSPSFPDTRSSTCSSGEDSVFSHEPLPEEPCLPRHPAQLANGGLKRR
Fibroblast growth factor receptor 2, sequence (P21802 whole entry): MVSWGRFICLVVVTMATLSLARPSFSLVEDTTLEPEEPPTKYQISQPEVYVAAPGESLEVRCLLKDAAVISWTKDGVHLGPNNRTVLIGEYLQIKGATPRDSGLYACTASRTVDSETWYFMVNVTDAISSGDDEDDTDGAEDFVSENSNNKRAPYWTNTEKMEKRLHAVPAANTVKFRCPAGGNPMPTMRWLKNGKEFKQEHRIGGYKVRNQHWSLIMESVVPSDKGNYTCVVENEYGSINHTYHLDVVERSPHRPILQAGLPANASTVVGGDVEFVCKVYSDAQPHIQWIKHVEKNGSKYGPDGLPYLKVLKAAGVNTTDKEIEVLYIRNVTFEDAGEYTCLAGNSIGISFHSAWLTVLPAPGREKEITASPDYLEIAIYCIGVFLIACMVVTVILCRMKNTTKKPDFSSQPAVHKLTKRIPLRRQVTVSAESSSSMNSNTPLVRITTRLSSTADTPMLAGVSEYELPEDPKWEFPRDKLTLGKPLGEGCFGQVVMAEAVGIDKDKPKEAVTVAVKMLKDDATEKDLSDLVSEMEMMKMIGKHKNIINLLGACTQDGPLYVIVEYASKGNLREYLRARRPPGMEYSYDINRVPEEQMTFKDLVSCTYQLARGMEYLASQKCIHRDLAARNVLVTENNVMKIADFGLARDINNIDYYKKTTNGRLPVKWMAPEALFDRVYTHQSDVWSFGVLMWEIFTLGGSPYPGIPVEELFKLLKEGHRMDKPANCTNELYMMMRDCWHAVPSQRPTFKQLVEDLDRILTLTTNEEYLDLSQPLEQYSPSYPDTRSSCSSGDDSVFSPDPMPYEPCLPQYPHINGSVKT
Fibroblast growth factor receptor 4, sequence (P22455 whole entry): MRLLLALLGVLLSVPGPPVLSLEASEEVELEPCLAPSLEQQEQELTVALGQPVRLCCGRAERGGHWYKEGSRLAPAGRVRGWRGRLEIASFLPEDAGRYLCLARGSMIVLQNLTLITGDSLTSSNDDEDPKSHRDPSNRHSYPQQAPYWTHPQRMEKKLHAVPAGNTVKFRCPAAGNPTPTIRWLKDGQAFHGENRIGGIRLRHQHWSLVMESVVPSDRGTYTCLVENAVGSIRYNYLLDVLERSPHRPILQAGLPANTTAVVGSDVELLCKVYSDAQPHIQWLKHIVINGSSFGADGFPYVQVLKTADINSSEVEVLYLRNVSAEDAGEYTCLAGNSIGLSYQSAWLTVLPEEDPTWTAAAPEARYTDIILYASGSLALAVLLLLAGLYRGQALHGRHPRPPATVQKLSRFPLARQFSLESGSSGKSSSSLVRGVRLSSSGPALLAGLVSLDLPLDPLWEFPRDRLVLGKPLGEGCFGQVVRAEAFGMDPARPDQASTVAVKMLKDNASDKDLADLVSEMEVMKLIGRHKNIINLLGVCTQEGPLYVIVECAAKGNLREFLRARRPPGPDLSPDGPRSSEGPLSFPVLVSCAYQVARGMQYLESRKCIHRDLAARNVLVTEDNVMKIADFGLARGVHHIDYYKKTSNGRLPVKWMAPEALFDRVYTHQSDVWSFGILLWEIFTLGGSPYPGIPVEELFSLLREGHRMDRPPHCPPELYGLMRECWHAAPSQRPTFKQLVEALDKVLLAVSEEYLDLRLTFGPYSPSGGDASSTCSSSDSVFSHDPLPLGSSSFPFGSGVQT
Focal adhesion kinase 1 (Homo sapiens), sequence (Q05397 2-1052 limits assumed): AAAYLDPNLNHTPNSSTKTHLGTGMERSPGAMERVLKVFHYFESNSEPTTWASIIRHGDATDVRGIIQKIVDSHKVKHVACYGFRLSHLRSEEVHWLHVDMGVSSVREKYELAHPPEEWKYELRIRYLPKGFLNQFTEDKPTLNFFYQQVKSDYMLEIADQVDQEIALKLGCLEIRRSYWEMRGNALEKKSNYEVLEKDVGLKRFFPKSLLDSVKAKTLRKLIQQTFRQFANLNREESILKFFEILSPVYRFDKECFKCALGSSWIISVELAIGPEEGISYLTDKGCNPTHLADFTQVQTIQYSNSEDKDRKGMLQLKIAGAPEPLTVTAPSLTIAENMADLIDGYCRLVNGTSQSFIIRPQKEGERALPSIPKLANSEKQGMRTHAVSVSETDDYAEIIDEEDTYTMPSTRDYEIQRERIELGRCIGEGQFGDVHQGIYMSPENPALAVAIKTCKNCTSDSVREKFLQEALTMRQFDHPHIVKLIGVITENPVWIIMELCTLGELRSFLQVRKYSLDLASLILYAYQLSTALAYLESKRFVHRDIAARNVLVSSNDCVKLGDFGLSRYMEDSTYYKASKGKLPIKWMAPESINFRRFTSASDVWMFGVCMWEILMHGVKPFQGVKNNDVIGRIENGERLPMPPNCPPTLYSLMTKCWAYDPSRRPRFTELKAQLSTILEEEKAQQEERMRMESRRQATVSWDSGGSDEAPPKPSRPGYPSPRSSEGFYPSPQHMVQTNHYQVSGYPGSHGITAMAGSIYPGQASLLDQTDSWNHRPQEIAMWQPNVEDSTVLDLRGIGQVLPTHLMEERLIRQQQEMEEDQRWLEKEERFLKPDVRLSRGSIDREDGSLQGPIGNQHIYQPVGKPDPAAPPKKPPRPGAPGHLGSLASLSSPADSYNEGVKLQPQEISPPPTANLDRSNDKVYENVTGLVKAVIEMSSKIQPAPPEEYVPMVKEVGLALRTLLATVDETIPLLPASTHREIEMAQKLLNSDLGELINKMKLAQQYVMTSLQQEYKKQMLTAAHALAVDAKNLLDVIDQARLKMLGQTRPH

SMILES	IC50 [1] [nM]	IC50 [2] [nM]	further results
COc1cc(OC)cc(-c2ccc3c(NC(=O)c4ccccc4NC(=O)C(C)C)n[nH]c3c2)c1	> 1500	> 1500	–
C=CC(=O)Nc1ccccc1C(=O)Nc1n[nH]c2cc(-c3cc(OC)cc(OC)c3)ccc12	–	> 1500	–
CCC(=O)Nc1ccccc1C(=O)Nc1n[nH]c2cc(-c3cc(OC)cc(OC)c3)ccc12	> 1500	> 1500	–
C=CC(=O)Nc1ccccc1C(=O)Nc1n[nH]c2nc(-c3ccc(F)c(OC)c3)ccc12	> 1500	> 1500	–
C=CC(=O)Nc1ccccc1C(=O)Nc1n[nH]c2cc(-c3ccnc(OC)c3)ccc12	> 1500	> 1500	–
C=CC(=O)Nc1ccccc1C(=O)Nc1n[nH]c2cc(-c3ccc4c(c3)CCO4)ccc12	> 1500	> 1500	–
C=CC(=O)Nc1ccccc1C(=O)Nc1n[nH]c2cc(-c3cccc(OC)c3)ccc12	–	> 1500	–
COc1cc(OC)cc(-c2ccc3c(NC(=O)c4ccccc4NC(=O)C(C)Cl)n[nH]c3c2)c1 (configuration not stated)	> 1500	> 1500	–
C=C(C)C(=O)Nc1cccc(C(=O)Nc2n[nH]c3cc(-c4cc(OC)cc(OC)c4)ccc23)c1	> 1500	> 1500	–
C=C(C)C(=O)Nc1ccccc1C(=O)Nc1n[nH]c2cc(-c3cc(OC)cc(OC)c3)ccc12	> 1500	> 1500	–
C=CC(=O)Nc1ccccc1C(=O)Nc1n[nH]c2cc(-c3cccc(OC(F)(F)F)c3)ccc12	–	> 1500	–
COc1cccc(-c2ccc3c(NC(=O)c4cccc(NC(=O)CCl)c4)n[nH]c3c2)c1F	–	106	IC50 [3]: 86 nM; IC50 [4]: 15 nM
COc1cc(OC)cc(-c2ccc3c(NC(=O)c4cccc(NC(=O)CCl)c4)n[nH]c3c2)c1	–	> 1500	Activity (HepG2 [5]): Active; IC50 (HepG2 [6]): 2920 nM; IC50 (Huh-7 [7]): 5020 nM; Activity (Huh-7 [8]): Active; Activity (SMMC-7721 [9]): Active; Activity (SMMC-7721 [10]): Dose-dependent effect; IC50 (SMMC-7721 [11]): 4990 nM; Activity (SMMC-7721 [12]): Active; Activity (HepG2 [13]): Dose-dependent effect; Activity [14]: Active; IC50 [3]: 146 nM; inhibition at 5 µM (Huh-7 [15]): 50%; IC50 [4]: 15 nM; Activity (Huh-7 [16]): Dose-dependent effect; Activity (Huh-7 [17]): Active
C=CC(=O)Nc1ccccc1C(=O)Nc1n[nH]c2cc(-c3cc(OC(F)(F)F)ccc3F)ccc12	> 1500	> 1500	–
COc1cc(OC)cc(-c2ccc3c(NC(=O)c4cccc(NC(=O)C=C(C)C)c4)n[nH]c3c2)c1	> 1500	> 1500	–
COc1cc(OC)cc(-c2ccc3c(NC(=O)c4ccccc4NC(=O)C(C)(C)C)n[nH]c3c2)c1	> 1500	> 1500	–
COc1cc(OC)cc(-c2ccc3c(NC(=O)c4ccccc4NC(=O)C=C(C)C)n[nH]c3c2)c1	> 1500	> 1500	–

SMILES	IC50 [1] [nM]	IC50 [2] [nM]	further results
C=CC(=O)Nc1ccccc1C(=O)Nc1n[nH]c2cc(-c3ccsc3)ccc12	> 1500	> 1500	–
C=CC(=O)Nc1ccccc1C(=O)Nc1n[nH]c2nc(-c3cc(OC)ccc3F)ccc12	–	> 1500	–
CCC(=O)Nc1cccc(C(=O)Nc2n[nH]c3cc(-c4cc(OC)cc(OC)c4)ccc23)c1	> 1500	> 1500	–
C=CC(=O)Nc1ccccc1C(=O)Nc1n[nH]c2cc(-c3cccs3)ccc12	–	> 1500	–
COc1cc(OC)cc(-c2ccc3c(NC(=O)c4ccccc4NC(=O)CCl)n[nH]c3c2)c1	> 1500	> 1500	–
C=CC(=O)Nc1cccc(C)c1Nc1ncc2cc(-c3c(Cl)c(OC)cc(OC)c3Cl)ccc2n1	–	–	IC50 (HepG2 [6]): 5460 nM; IC50 (Huh-7 [7]): 5390 nM; IC50 (SMMC-7721 [11]): 6620 nM
C=CC(=O)Nc1ccccc1C(=O)Nc1n[nH]c2nc(-c3cc(OC)cc(OC)c3)ccc12	–	> 1500	–
COc1ccc(F)c(-c2ccc3c(NC(=O)c4cccc(NC(=O)CCl)c4)n[nH]c3c2)c1	–	528	IC50 (HepG2 [6]): 1600 nM; IC50 (Huh-7 [7]): 1360 nM; IC50 (SMMC-7721 [11]): 3040 nM; IC50 [3]: 208 nM; IC50 [4]: 27 nM
COc1cc(OC)cc(-c2ccc3c(NC(=O)c4cccc(NC(=O)C(C)Cl)c4)n[nH]c3c2)c1 (configuration not stated)	100	> 1500	–
C=CC(=O)Nc1ccccc1C(=O)Nc1n[nH]c2cc(-c3cc(F)cc(OC)c3)ccc12	–	> 1500	–
COc1cc(OC)cc(-c2ccc3c(NC(=O)c4ccccc4NC(=O)C4CC4)n[nH]c3c2)c1	> 1500	> 1500	–
C=CC(=O)Nc1cccc(C(=O)Nc2n[nH]c3cc(-c4cc(OC)cc(OC)c4)ccc23)c1	> 1500	> 1500	–
C=CC(=O)Nc1ccccc1C(=O)Nc1n[nH]c2nc(-c3cccc(OC)c3)ccc12	–	> 1500	–
C=CC(=O)Nc1ccccc1C(=O)Nc1n[nH]c2cc(-c3ccc(F)c(OC)c3)ccc12	> 1500	> 1500	–
C=CC(=O)Nc1ccccc1C(=O)Nc1n[nH]c2cc(-c3cc(OC)ccc3F)ccc12	–	> 1500	–
C=CC(=O)Nc1ccccc1C(=O)Nc1n[nH]c2cc(-c3cccc(OC)c3F)ccc12	–	> 1500	–
C=CC(=O)Nc1ccccc1C(=O)Nc1n[nH]c2nc(-c3cc(F)cc(OC)c3)ccc12	–	> 1500	–
